Assay results reported in PMC4716540 (British Journal of Cancer, 2015).

Tests used:
[1] = tested on: primary myeloma cells; settings: in the presence of bone marrow stromal cells; ref Juliger et al, 2008; cited from earlier work
[2] = tested on: Hsp70 in peripheral blood mononuclear cells (PBMCs); experiment: Hsp70 levels in PBMCs by western blot as biomarker for Hsp90 inhibition; type: in vivo, human
Outline: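 Patients with relapsed/refractory B-cell malignancies received the test compound by 1-h IV infusion on days 1–5 of a 14-day cycle (cohorts 14–176 mg m⁻², 3+3 design). Hsp70 was measured by western blot at an independent central laboratory, as change from baseline, and summarised descriptively by dose level.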

**Q.** With CCc1c(O)cc(O)c(C(=O)c2ccc(OCCN3CCOCC3)c(OC)c2)c1CC(=O)N(CCOC)CCOC [KW-2478] as the molecule, how does the “Activity against primary myeloma cells” value [1] read?
**A.** retained

**Q.** And the “Hsp70 induction above baseline in PBMCs” value ([2]; doses ⩾71 mg m^–2, 8 h after dosing on days 1 and 5)?
**A.** ≥ 25%

**Q.** And the “Doses at which Hsp70 levels in PBMCs increased (target inhibition inferred)” value ([2]; western blot)?
**A.** ≥ 71 mg m^–2
